Results from different studies.
Compare with care: the assays were run in different laboratories.
BCHE: Cholinesterase (BCHE, Homo sapiens, UniProt P06276)
MC4R: Melanocortin receptor 4 (MC4R, Homo sapiens, UniProt P32245)

SMILES | target | observed | mode | technique | tested at | inhibition [%]
C=CCn1c2cc(OC(=O)CCCCCCN3CCN(Cc4ccccc4)CC3)ccc2c2ccnc(C)c21 | BCHE | enzyme activity | inhibitor | Ellman | 1 µM | 36.8
COc1cc(Nc2ncc(F)c(Nc3ccc4c(n3)NC(=O)C(C)(C)O4)n2)cc(OC)c1OC | Interferon-induced, double-stranded RNA-activated protein kinase (EIF2AK2, Homo sapiens, UniProt P19525) | binding |  | competition with immobilised ligand | 10 µM | 86
COc1ccc(S(=O)(=O)N2CCCCC2)cc1C | Cysteinyl leukotriene receptor 1 (CYSLTR1, Homo sapiens, UniProt Q9Y271) | ligand displacement |  | radioligand | 10 µM | < 30
Cn1cc(-c2cc(F)cc(N3CCn4c(cc5c4CCCC5)C3=O)c2CO)cc(Nc2ccc(N3CCN(C4COC4)CC3)cn2)c1=O | Tyrosine-protein kinase Fgr (FGR, Homo sapiens, UniProt P09769) | enzyme activity | inhibitor |  | 0.1 µM | 40
[C-]#[O+] | Catalase (CAT, Bos taurus, UniProt P00432) | enzyme activity | inhibitor |  | 1 mM | 70
C=CCn1c2cc(OC(=O)CCCCN3CCN(Cc4ccccc4Cl)CC3)ccc2c2ccnc(C)c21 | BCHE | enzyme activity | inhibitor | Ellman | 1 µM | 46.1
C#Cc1n[nH]c2c(-c3cn(C(C)c4ccccn4)c(=O)[nH]c3=O)cc(F)cc12 (centres unmarked) | Fibroblast growth factor receptor 4 (FGFR4, Homo sapiens, UniProt P22455) | enzyme activity | inhibitor |  | 1 µM | 0.5
C=CCn1c2cc(OC(=O)CCCCN3CCN(Cc4ccccc4F)CC3)ccc2c2ccnc(C)c21 | BCHE | enzyme activity | inhibitor | Ellman | 1 µM | 21
COc1cc(CNC(=O)CCCC/C=C/C(C)C)ccc1O | DNA dC->dU-editing enzyme APOBEC-3B (Homo sapiens, UniProt Q9UH17) | enzyme activity | inhibitor | fluorescence | 100 µM | 32.3
C=CCn1c2cc(OC(=O)CCCCN3CCN(Cc4ccccc4C)CC3)ccc2c2ccnc(C)c21 | BCHE | enzyme activity | inhibitor | Ellman | 1 µM | 39.8
CC(C)C[C@H](NC(=O)[C@H](Cc1ccccc1)NC(=O)c1cnccn1)B(O)O | Plasma kallikrein (KLKB1, Homo sapiens, UniProt P03952) | enzyme activity | inhibitor |  | 33 µM | 94.2
O=C(Nc1cccnn1)N1CCN([C@@H]2CCOc3cc(C(F)(F)F)ccc32)CC1 | Somatostatin receptor type 1 (SSTR1, Homo sapiens, UniProt P30872) | cell-free assay |  |  | 20 µM | 10
CCN(CC)CCCC[C@H](NC(=O)[C@H](CC(C)C)NC(=O)[C@H](C)NC(=O)[C@H](Cc1ccccc1)NC(=O)c1ccc(C(C)(C)C)cc1)C(=O)N[C@@H](CO)C(=O)OC | MC4R | ligand displacement |  | radioligand | 10 µM | 16
CN(CCN1CCC(OC(=O)Nc2ccccc2-c2ccccc2)CC1)C(=O)c1ccc(CN2CCC(C(N)=O)CC2)cc1 | MC4R | ligand displacement |  | radioligand | 1 µM | 1
